Results taken from ChEMBL document CHEMBL1135406, “Distribution of furamidine analogues in tumor cells: influence of the number of positive charges” (J Med Chem, 2002).

Test system: B16
Experiment: Drug concentration required to inhibit B16 cell growth by 50% after 72 hours of incubation
Format: functional, cell-based
Details: Mus musculus, B16, 72 h
Outline: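 B16 murine melanoma cells grown in DMEM-glutaMAX with 10% FBS, penicillin and streptomycin, 37 °C, 5% CO2; harvested by trypsinization and plated 20 h before dosing. 2 × 10⁴ exponentially growing cells per well exposed to a range of drug concentrations for 72 h at 37 °C; MTS added for a further 3 h; absorbance read at 492 nm; IC50 = 50% growth inhibition.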

SMILES | IC50
N=C(N)c1ccc(-c2ccc(-c3nc4cc(C(=N)N)ccc4[nH]3)o2)cc1 | 43.2 µM
N=C(N)c1ccc(-c2ccc(-c3ccc(C(=N)N)cc3)o2)cc1 [FURAMIDINE] | 9.2 µM
N=C(N)c1ccc2[nH]c(-c3ccc(-c4ccc(N)cc4)o3)nc2c1 | > 100 µM
CN(C)CCC/N=C(\N)c1ccc(-c2ccc(-c3nc4cc(/C(N)=N/CCCN(C)C)ccc4[nH]3)o2)cc1 | > 100 µM
c1cc(-c2ccc(-c3ccc(C4=NCCN4)cc3)o2)ccc1C1=NCCN1 | 1.1 µM
c1ccc2[nH]c(-c3ccc(-c4ccc(C5=NCCN5)cc4)o3)nc2c1 | 8.6 µM
CN(C)CCC/N=C(\N)c1ccc(-c2ccc(-c3ccc(/C(N)=N/CCCN(C)C)cc3)o2)cc1 | 2.5 µM
COc1ccc(-c2ccc(-c3ccc(C4=NCCN4)cc3)o2)cc1 | 1.7 µM
CN(C)CCCC(=O)Nc1ccc(-c2ccc(-c3ccc(NC(=O)CCCN(C)C)cc3)o2)cc1 | 2.3 µM
COc1ccc(-c2ccc(-c3ccc(C(=N)N)cc3)o2)cc1 | 3.5 µM
N=C(N)c1ccc(-c2ccc(-c3nc4ccccc4[nH]3)o2)cc1 | 51.4 µM
